Tests used:
[1] = biological target: T1, HPr kinase/phosphorylase (Bacillus subtilis (strain 168)) (UniProt O34483); test: Percent inhibition of Histidine containing protein K in kinase assay with histidine containing protein at 100 uM
T1 sequence (whole entry): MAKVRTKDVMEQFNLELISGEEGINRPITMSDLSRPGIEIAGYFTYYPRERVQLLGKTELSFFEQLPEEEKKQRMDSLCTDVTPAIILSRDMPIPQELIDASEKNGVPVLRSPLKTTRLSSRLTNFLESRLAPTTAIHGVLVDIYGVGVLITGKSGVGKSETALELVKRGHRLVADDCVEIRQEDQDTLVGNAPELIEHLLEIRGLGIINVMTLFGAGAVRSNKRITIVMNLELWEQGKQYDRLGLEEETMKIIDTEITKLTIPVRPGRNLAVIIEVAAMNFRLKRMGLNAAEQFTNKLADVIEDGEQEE
Procedure, shortened: (§1)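 Single-point kinase test at 10 and 100 µM final compound. HPr(His)6 (10 µM) is phosphorylated by 100 nM B. subtilis HPrK/P(Trx-His6-S-tag) with 0.5 mM [γ-32P]ATP, 5 mM MgCl2, 2 mM FBP, 0.1% BSA, 50 mM Tris pH 8; 37 °C, 10 min. 32P incorporation measured on P81 paper by scintillation.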

[2] = biological target: T1, HPr kinase/phosphorylase (Bacillus subtilis (strain 168)); test: Percent inhibition of Histidine containing protein K in kinase assay with histidine containing protein at 10 uM; procedure, shortened: as §1
[3] = biological target: T1, HPr kinase/phosphorylase (Bacillus subtilis (strain 168)); test: Percent inhibition of Histidine containing protein K/P in kinase assay; set-up: concentration or dose not given beside the values; settings: concentration not given here
[4] = biological target: T2, HPr kinase/phosphorylase (Bacillus subtilis (strain 168), UniProt O34483); test: Inhibition of histidine containing protein in kinase assay
T2 sequence (O34483 whole entry): T1 sequence (whole entry)
Procedure, shortened: (§2)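 B. subtilis HPrK/P(Trx-His6-S-tag) kinase, 100 nM, added last to start the reaction with 10 µM HPr(His)6 or Crh(His)6, 0.5 mM [γ-32P]ATP, 5 mM MgCl2, 2 mM FBP, 0.1% BSA, 50 mM Tris pH 8, 10% DMSO; 37 °C, 10 min. Read-out is P81 paper capture, H3PO4 washes and scintillation counting. Thirteen serial inhibitor concentrations, typically in triplicate; EC50 and Hill coefficient from nonlinear regression.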

[5] = Hill slope for the compound was measured for inhibition of histidine containing protein kinase assay; procedure, shortened: as §2
[6] = Hill slope for the compound was measured for inhibition of Crh kinase assay
[7] = biological target: HPr kinase/phosphorylase (Bacillus subtilis) (UniProt O34483); test: Effective concentration for inhibition of HPr kinase/phosphorylase in kinase assay
[8] = Effective concentration for inhibition of […] in kinase assay along with ADP; set-up: species or system Bacillus subtilis
Procedure, shortened: (§3)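 Kinase reaction, 37 °C 10 min: 100 nM HPrK/P(Trx-His6-S-tag), 10 µM HPr(His)6 or Crh(His)6, 0.5 mM [γ-32P]ATP, 2 mM FBP, 0.1% BSA, pH 8 Tris. ADP given alone or combined with inhibitor at a fixed concentration ratio; ≥13 conditions in triplicate. Phosphate retained on P81 paper is counted. EC50 and Hill coefficient fitted by nonlinear regression.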

[9] = Effective concentration for inhibition of […] in phosphatase assay; set-up: species or system Bacillus subtilis
Procedure, shortened: (§4)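 Substrates HPr(His)6 or Crh(His)6 (8 µM final) are first fully phosphorylated by HPrK/P with [γ-32P]ATP and FBP, pH 8, 37 °C. Inhibitor, 13 serial concentrations premixed with inorganic phosphate (K2HPO4/KH2PO4, pH 8.0, 1 mM final), then added and incubated 2 h at 37 °C. Precipitating top concentrations excluded. Read-out by P81/scintillation; mean of n = 3; EC50 and Hill coefficient by nonlinear regression.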

[10] = biological target: T2, HPr kinase/phosphorylase; test: Inhibition of histidine containing protein in kinase assay with ADP; procedure, shortened: as §3
[11] = biological target: T2, HPr kinase/phosphorylase; test: Inhibition of histidine containing protein in phosphatase assay; procedure, shortened: as §4
[12] = Hill slope for the compound was measured for inhibition of histidine containing protein kinase assay along with ADP; procedure, shortened: as §3
[13] = Hill slope for the compound was measured for inhibition of histidine containing protein phosphatase assay; procedure, shortened: as §4
[14] = Combined index for the compound to that of ADP in kinase assay against histidine containing protein
Procedure, shortened: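 B. subtilis HPrK/P(Trx-His6-S-tag), 100 nM, phosphorylating 10 µM HPr(His)6 or Crh(His)6; [γ-32P]ATP 0.5 mM, 50 mM Tris pH 8, 5 mM MgCl2, 2 mM FBP, 0.1% BSA, 37 °C, 10 min. Inhibitor and ADP co-varied at a constant ratio set by their separate EC50s; ≥13 conditions in triplicate. Chou-Talalay combination index computed at EC50.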

[15] = Combined index for the compound to that of ADP in kinase assay against Crh
[16] = Hill slope for the compound was measured for inhibition of Crh phosphatase assay
[17] = Hill slope for the compound was measured for inhibition of Crh kinase assay along with ADP
[18] = biological target: T1, HPr kinase/phosphorylase (Bacillus subtilis (strain 168)); test: Percent inhibition of Histidine containing protein K in kinase assay at 100 uM; procedure, shortened: as §1
[19] = biological target: T1, HPr kinase/phosphorylase (Bacillus subtilis (strain 168)); test: Percent inhibition of Histidine containing protein K in kinase assay at 10 uM; procedure, shortened: as §1

| Structure (SMILES) | inhibition [1] [%] | inhibition [2] [%] | other results |
| --- | --- | --- | --- |
| NCCCCCCCCCCC[n+]1c(N)n(Cc2ccccc2)c2ccccc21 | 62 | 24 | – |
| CCCCCCCCCCCC[n+]1c(N)n(Cc2ccc(Cl)cc2)c2ccccc21 | 21 | 17 | – |
| Cn1c(N)[n+](CCCCCCCCCCCC[n+]2c(N)n(C)c3ccccc32)c2ccccc21 | – | – | inhibition [3]: 64% |
| Nc1n(Cc2ccccc2)c2ccccc2[n+]1CCCCC[n+]1c(N)n(Cc2ccccc2)c2ccccc21 | – | – | EC50 [4]: 93 µM; Activity [5]: 1.3; Activity [6]: 1.3; EC50 [7]: 210 µM |
| Nc1cccc[n+]1CCCCCCCCCCCC[n+]1ccccc1N | – | – | inhibition [3]: < 5% |
| CCCCCCCCCCCC[n+]1c(N)n(Cc2ccc(C)cc2)c2ccccc21 | 23 | 0 | – |
| CCCCCCCCCCCC[n+]1c(N)n(CCc2ccccc2)c2ccccc21 | 98 | 0 | – |
| CC(C)(C)OC(=O)NCCCCCCCCCCC[n+]1c(N)n(Cc2ccccc2)c2ccccc21 | 96 | 14 | – |
| Nc1n(Cc2ccccc2)c2ccccc2[n+]1CCCCCCCCCCCCN1CCN(c2ccccc2)CC1 | 96 | 41 | – |
| CCCCCCCCCCCC[n+]1c(N)n(CCCc2ccccc2)c2ccccc21 | 96 | 38 | – |
| CC(C)(C)OC(=O)NCCCCCC[n+]1c(N)n(Cc2ccccc2)c2ccccc21 | 14 | 9 | – |
| Nc1n(Cc2ccccc2)c2ccccc2[n+]1CCCCCCCCCCCCNCc1ccccc1 | 96 | 50 | – |
| Nc1n(Cc2ccccc2)c2ccccc2[n+]1CCCCCCCCCCCC[n+]1c(N)n(Cc2ccccc2)c2ccccc21.Nc1ncnc2c1ncn2[C@@H]1O[C@H](COP(=O)(O)OP(=O)(O)O)[C@@H](O)[C@H]1O | – | – | EC50 [8]: 12 µM; EC50 [9]: 14 µM; EC50 [4]: 10 µM; EC50 [10]: 5.2 µM; EC50 [11]: 16 µM; Activity [5]: 1.8; Activity [12]: 2.2; Activity [13]: 2.1; CI [14]: 1; CI [15]: 1.1; Activity [6]: 2.4; Activity [16]: 1.7; EC50 [7]: 21 µM; Activity [17]: 2.3 |
| Nc1n(Cc2ccccc2)c2ccccc2[n+]1CC(=O)Nc1ccccc1 | 16 | 13 | – |
| CCCCCCCCCCCC[n+]1c(N)n(Cc2ccc(OC)cc2)c2ccccc21 | 95 | 34 | – |
| CCCCCCCCCCCC[n+]1c(N)n(Cc2ccc(Cl)c(Cl)c2)c2ccccc21 | 51 | 9 | – |

| Structure (SMILES) | inhibition [1] [%] | inhibition [2] [%] | other results |
| --- | --- | --- | --- |
| Nc1sc2ccccc2[n+]1CCCCCCCCCCCC[n+]1c(N)sc2ccccc21 | – | – | inhibition [3]: < 5% |
| Nc1n(Cc2ccccc2)c2ccccc2[n+]1CCCCCN1CCN(c2ccccc2)CC1 | 34 | 13 | – |
| Nc1n(Cc2ccccc2)c2ccccc2[n+]1CCCCCCCCCCCCN1C(=O)c2ccccc2C1=O | 97 | 40 | – |
| Nc1c2ccccc2cc[n+]1CCCCCCCCCCCC[n+]1ccc2ccccc2c1N | – | – | inhibition [3]: < 5% |
| Nc1n(Cc2ccccc2)c2ccccc2[n+]1CCCCCCCC[n+]1c(N)n(Cc2ccccc2)c2ccccc21 | – | – | EC50 [4]: 20 µM; Activity [5]: 1.1; Activity [6]: 2.2; EC50 [7]: 71 µM |
| Nc1n(Cc2ccccc2)c2ccccc2[n+]1CCCCCNCc1ccccc1 | 53 | 12 | – |
| Nc1n(Cc2ccccc2)c2ccccc2[n+]1CCCCCCCCN1CCN(c2ccccc2)CC1 | 86 | 33 | – |
| CN1CCN(CCCCCCCCCCCC[n+]2c(N)n(Cc3ccccc3)c3ccccc32)CC1 | 93 | 35 | – |
| Nc1n(Cc2ccccc2)c2ccccc2[n+]1CCCCCCCCCCCCN1CCOCC1 | 90 | 31 | – |
| Nc1ncnc2c1ncn2[C@@H]1O[C@H](COP(=O)(O)OP(=O)(O)O)[C@@H](O)[C@H]1O [ADENOSINE DIPHOSPHATE] | – | – | EC50 [4]: 4300 µM; Activity [5]: 0.9; Activity [6]: 1.4; EC50 [7]: 7400 µM |
| c1c[n+](CCCCCCCCCCCC[n+]2cc[nH]c2)c[nH]1 | – | – | inhibition [3]: < 5% |
| Nc1n(Cc2ccccc2)c2ccccc2[n+]1CCCCCCCCCCCCNC1CCCCC1 | 93 | 11 | – |
| CCCCCCCCCCCC[n+]1c(N)n(Cc2ccccc2)c2ccccc21 | – | – | inhibition [18]: 90%; inhibition [19]: 18%; EC50 [4]: 29 µM; Activity [5]: 5.3; Activity [6]: 6.4; EC50 [7]: 32 µM |
| Nc1n(Cc2ccccc2)c2ccccc2[n+]1Cc1ccccc1 | 33 | 13 | – |
| Nc1cc2c(n[n+]1CCCCCCCCCCCC[n+]1nc3c(cc1N)-c1ccccc1CC3)CCc1ccccc1-2 | – | – | inhibition [3]: < 5% |
| Nc1n(Cc2ccccc2)c2ccccc2[n+]1CCCCCCCCCCCCNc1ccccc1 | 96 | 46 | – |

Second part, led by results:

| inhibition [1] [%] | inhibition [2] [%] | Structure (SMILES) | other results |
| --- | --- | --- | --- |
| 10 | 3 | Nc1n(Cc2ccccc2)c2ccccc2[n+]1CCCCCC(=O)[O-] | – |
| 24 | 18 | NCCC[n+]1c(N)n(Cc2ccccc2)c2ccccc21 | – |
| 3 | 2 | Nc1n(Cc2ccccc2)c2ccccc2[n+]1CC(=O)[O-] | – |
| 11 | 3 | NC(=O)CCCCC[n+]1c(N)n(Cc2ccccc2)c2ccccc21 | – |
| 5 | 13 | Nc1n(Cc2ccccc2)c2ccccc2[n+]1CCCCCCO | – |
| 7 | 7 | CNC(=O)C[n+]1c(N)n(Cc2ccccc2)c2ccccc21 | – |
| 55 | 9 | CCCCCCCC[n+]1c(N)n(Cc2ccccc2)c2ccccc21 | – |
| 6 | 4 | Nc1n(Cc2ccccc2)c2ccccc2[n+]1CCCO | – |
| 20 | 11 | Nc1n(Cc2ccccc2)c2ccccc2[n+]1CCCc1ccccc1 | – |
| 37 | 9 | Nc1n(Cc2ccccc2)c2ccccc2[n+]1CCCCCCCCCCCO | – |
| 14 | 13 | CCC[n+]1c(N)n(Cc2ccccc2)c2ccccc21 | – |
| 12 | 18 | CC(C)(C)OC(=O)NCCC[n+]1c(N)n(Cc2ccccc2)c2ccccc21 | – |
| 39 | 2 | Nc1n(Cc2ccccc2)c2ccccc2[n+]1CCCCCCCCCCC(=O)[O-] | – |
| 32 | 12 | CCCCC[n+]1c(N)n(Cc2ccccc2)c2ccccc21 | – |
| 33 | 12 | NCCCCCC[n+]1c(N)n(Cc2ccccc2)c2ccccc21 | – |

Reference: ChEMBL document CHEMBL1137090, “Heterocyclic bis-cations as starting hits for design of inhibitors of the bifunctional enzyme histidine-containing protein kinase/phosphatase from Bacillus subtilis” (J Med Chem, 2004)
